From ChEMBL document CHEMBL5038580 (J Med Chem, 2022)
The source made the active and inactive calls. The rule behind the calls is not given here. Residues, ends and D or L forms follow the SMILES beside them.

Legend:
SARS-CoV-2 [1] = assay: Antiviral activity against SARS-CoV-2 transfected in 293T cells assessed as inhibition of viral S protein mediated membrane fusion to 293T/ACE2 cells at 20 uM incubated for 24 hrs by fluorescence microscopy analysis; type: functional, organism-based; conditions: Severe acute respiratory syndrome coronavirus 2, HEK-293T
In short: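 Single-concentration screen at 20 μM. Effector 293T cells expressing S/EGFP (10^4) were added to ACE2-293T target cells (10^5/well) and co-incubated at 37 °C for 24 h. Fusion was scored by fluorescence microscopy from counts of fused and unfused cells.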

Human coronavirus OC43 [2] = assay: Antiviral activity against HCoV-OC43 assessed as inhibition of viral S-protein mediated cell-cell fusion in Huh7 cells preincubated for 30 mins followed by cell addition and measured after 24 hrs; type: functional, cell-based; conditions: Betacoronavirus 1, OC43, Huh-7
In short: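 Effector HEK293T cells were transfected with an OC43 spike/GFP plasmid and harvested after 36 h. They were preincubated with diluted peptides at 37 °C for 30 min, then co-incubated with Huh-7 target cells in the presence of trypsin for 24 h. Inhibition was calculated from counts of fused and unfused cells. Three independent experiments, mean ± SD.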

Human coronavirus OC43 [3] = assay: Antiviral activity against HCoV-OC43 assessed as reduction in viral infection preincubated for 30 mins followed by RD cells addition and measured after 3 days by CCK-8 assay; type: functional; conditions: Betacoronavirus 1, OC43, RD
In short: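 HCoV-OC43 (100 TCID50) was mixed with diluted peptides for 30 min at 37 °C, then added to RD cells. After 3 days, cytopathic effect was read by CCK-8. Three independent experiments, mean ± SD.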

in vitro [4] = conditions: human, RD cells
Huh-7 = assay: Cytotoxicity against human Huh7 cells incubated for 48 hrs by CCK-8 assay; type: functional
In short: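 Huh-7 cells (100 μL at 1 × 10^5 cells/mL) were preincubated 12 h at 37 °C, 5% CO2. Serially diluted peptide was added for 48 h, with a no-peptide blank and a Triton X-100 positive control. CCK-8 was added for 2 h and absorbance read at 450 nm. Three independent experiments, mean ± SD.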

Mus musculus = assay: Antiviral activity against MERS-COV infected in BALB/c mouse at 0.023 mmol/kg, iv measured upto 12 hrs; type: functional, organism-based; conditions: time hrs <=12
In short: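 Peptide in PBS (pH 7.4) was given at 0.023 mmol/kg i.v. to three male BALB/c mice aged 8 weeks. Sera were tested in a 2 h S-mediated fusion assay with Huh-7 target cells. The serum dilution giving 50% fusion inhibition was calculated. Significance by Student's t test.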

[5] = system: Human immunodeficiency virus 1; assay: Antiviral activity against HIV 1 25710-2 subtype C assessed as inhibition of viral entry preincubated for 30 min followed by U87-CD4-[…] positive cells addition and culture medium replacement after 12 hrs post infection and measured after 48 hrs by luciferase assay; type: functional, organism-based; conditions: Human immunodeficiency virus 1, 25710-2 subtype C
In short: (§1)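 U87 CD4+ CCR5+ cells (1 × 10^4/well) were seeded and grown for 12 h at 37 °C, 5% CO2. Diluted peptides were mixed with pseudovirus for 30 min at 37 °C and then put on the cells. Medium was replaced 12 h post-infection. Cells were lysed 48 h later and luciferase was read. Three independent experiments, mean ± SD.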

[6] = system: Human immunodeficiency virus 1; assay: Antiviral activity against HIV 1 JRFL subtype B assessed as inhibition of viral entry preincubated for 30 min followed by U87-CD4-[…] positive cells addition and culture medium replacement after 12 hrs post infection and measured after 48 hrs by luciferase assay; type: functional, organism-based; conditions: Human immunodeficiency virus 1, JRFL subtype B; in short: as §1
[7] = system: Human immunodeficiency virus 1; assay: Antiviral activity against HIV-1 IIIB assessed as inhibition of HIV-1 Env mediated cell-cell fusion in MT-2 cells preincubated for 30 mins followed by cell addition and measured after 2 hrs by calcein AM staining based fluorescence microscopy; type: functional, organism-based; conditions: Human immunodeficiency virus 1, IIIB, MT2
In short: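 H9/HIV-1 IIIB cells were labelled with Calcein AM for 30 min at 37 °C, washed, and resuspended in RPMI/10% FBS. They were incubated with diluted peptides for 30 min at 37 °C. MT-2 cells (1 × 10^5) were then added and cultured for 2 h at 37 °C. Fused cells were counted by fluorescence microscopy and IC50 was calculated. Three independent experiments.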

[8] = system: Human immunodeficiency virus 1; assay: Antiviral activity against HIV 1 BaL(R5) incubated overnight by ELISA analysis; type: functional, organism-based; conditions: Human immunodeficiency virus 1, BaL(R5)
In short: (§2)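 Peptides were diluted in FBS-free RPMI 1640 and mixed with 100 TCID50 HIV-1 BaL. CEMx174 5.25 M7 cells (10^4) were added and cultured overnight at 37 °C, then medium was changed to RPMI/10% FBS. After 6 more days, supernatants were lysed with 5% Triton X-100 and p24 was measured by ELISA. IC50 calculated from three independent experiments.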

[9] = system: Human immunodeficiency virus 1; assay: Antiviral activity against HIV 1 IIIB([…]) incubated overnight by ELISA analysis; type: functional, organism-based
In short: as §2, with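 “HIV-1 IIIB. MT-2” for “HIV-1 BaL. CEMx174 5.25 M7”, “After 3” for “After 6”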

SARS-CoV-2 [10] = assay: Antiviral activity against SARS-CoV-2 transfected in 293T cells assessed as inhibition of viral S protein mediated membrane fusion to 293T/ACE2 cells incubated for 24 hrs by fluorescence microscopy analysis; type: functional, organism-based, HEK293T; conditions: Severe acute respiratory syndrome coronavirus 2, HEK-293T
In short: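 Effector 293T cells were transfected with an S/EGFP plasmid for 48 h and collected in FBS-free DMEM. ACE2-293T target cells (10^5/well) were plated 6–8 h before fusion. Effector cells (10^4) were added with graded peptide dilutions and co-incubated at 37 °C for 24 h. Percent inhibition was calculated from fused and unfused cell counts under fluorescence microscopy.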

in vitro [11] = conditions: human, MT2 cells

Row | Compound | Activity (SARS-CoV-2 [1]) | IC50 (Human coronavirus OC43 [2]) [nM] | IC50 (Human coronavirus OC43 [3]) [nM] | CC50 at 48 h (in vitro [4]) [nM] | CC50 (Huh-7) [nM] | Activity (Mus musculus) | IC50 [5] [nM] | IC50 [6] [nM] | IC50 [7] [nM] | IC50 [8] [nM] | IC50 [9] [nM] | IC50 (SARS-CoV-2 [10]) [nM] | CC50 at 48 h (in vitro [11]) [nM]
1 | CC[C@H](C)[C@H](NC(=O)[C@H](C)NC(=O)[C@H](CCC(=O)O)NC(=O)[C@H](CCC(=O)O)NC(=O)[C@H](CC(C)C)NC(=O)[C@H](CCCCN)NC(=O)[C@H](CCCCN)NC(=O)[C@H](CCSC)NC(=O)[C@H](CCC(=O)O)NC(=O)[C@H](Cc1ccc(O)cc1)NC(=O)[C@H](CCC(=O)O)NC(=O)[C@H](CC(C)C)NC(=O)[C@H](CC(=O)O)NC(=O)[C@H](CC(C)C)NC(=O)[C@H](Cc1ccccc1)NC(=O)[C@@H](NC(=O)[C@@H](NC(=O)[C@H](CC(N)=O)NC(=O)[C@@H](NC(=O)[C@H](CCC(N)=O)NC(=O)[C@H](CC(=O)O)NC(=O)[C@H](CC(C)C)NC(=O)[C@H](CO)NC(C)=O)[C@@H](C)CC)C(C)C)[C@@H](C)O)C(=O)N[C@@H](CCCCN)C(=O)N[C@@H](CCCCN)C(=O)N[C@@H](CC(C)C)C(=O)N[C@@H](CCC(=O)O)C(=O)N[C@@H](CCC(=O)O)C(=O)N[C@@H](CO)C(=O)N[C@@H](Cc1ccc(O)cc1)C(=O)N[C@H](C(=O)N[C@@H](CC(=O)O)C(=O)N[C@@H](CC(C)C)C(=O)N[C@@H](CCCCN)C(=O)N[C@@H](CCC(=O)O)C(=O)N[C@@H](CC(C)C)C(N)=O)[C@@H](C)CC | Active | 280 | 970 | > 40000 |  |  |  |  |  |  |  |  | 
2 | CC[C@H](C)[C@H](NC(=O)[C@H](Cc1ccc(O)cc1)NC(=O)[C@H](CO)NC(=O)[C@H](CCC(=O)O)NC(=O)[C@H](CCC(=O)O)NC(=O)[C@H](CC(C)C)NC(=O)[C@H](CCCCN)NC(=O)[C@H](CCCCN)NC(=O)[C@@H](NC(=O)[C@@H](NC(=O)[C@H](CCC(=O)O)NC(=O)[C@H](CCC(=O)O)NC(=O)[C@H](CC(C)C)NC(=O)[C@H](CCCCN)NC(=O)[C@H](CCCCN)NC(=O)[C@H](CCSC)NC(=O)[C@H](CCC(=O)O)NC(=O)[C@H](Cc1ccc(O)cc1)NC(=O)[C@H](CCC(=O)O)NC(=O)[C@H](CC(C)C)NC(=O)[C@H](CC(=O)O)NC(=O)[C@H](CC(C)C)NC(=O)[C@H](CC(C)C)NC(=O)[C@@H](NC(=O)[C@@H](NC(=O)[C@H](CC(N)=O)NC(=O)[C@@H](NC(=O)[C@H](CCC(N)=O)NC(=O)[C@@H](NC(=O)[C@H](CC(C)C)NC(=O)[C@H](CO)NC(C)=O)[C@@H](C)O)[C@@H](C)CC)[C@@H](C)O)[C@@H](C)O)C(C)C)C(C)C)C(=O)N[C@@H](CC(=O)O)C(=O)N[C@@H](CC(C)C)C(=O)N[C@@H](CCCCN)C(=O)N[C@@H](CCC(=O)O)C(=O)N[C@@H](CC(C)C)C(N)=O |  |  |  |  | > 50000 | Active |  |  |  |  |  |  | 
3 | CC[C@H](C)[C@H](NC(C)=O)C(=O)N[C@@H](CCC(=O)O)C(=O)N[C@@H](CCC(=O)O)C(=O)N[C@H](C(=O)N[C@H](C(=O)N[C@@H](CCCCN)C(=O)N[C@@H](CCCCN)C(=O)N[C@H](C(=O)N[C@@H](Cc1c[nH]cn1)C(=O)N[C@@H](Cc1c[nH]cn1)C(=O)N[C@H](C(=O)N[C@@H](CCC(=O)O)C(=O)N[C@@H](CCCNC(=N)N)C(=O)N[C@@H](C)C(=O)N[C@H](C(=O)N[C@@H](CCC(=O)O)C(=O)N[C@@H](C)C(=O)N[C@@H](CCC(N)=O)C(=O)N[C@@H](CCC(N)=O)C(=O)N[C@@H](CCCCN)C(=O)N[C@@H](CC(C)C)C(=O)N[C@@H](CC(C)C)C(=O)N[C@@H](CCC(N)=O)C(=O)N[C@@H](CC(C)C)C(=O)N[C@H](C(=O)N[C@H](C(=O)N[C@@H](Cc1c[nH]c2ccccc12)C(=O)NCC(=O)N[C@H](C(=O)N[C@@H](CCCCN)C(=O)N[C@@H](CCC(N)=O)C(=O)N[C@@H](CC(C)C)C(=O)N[C@@H](CCC(N)=O)C(=O)N[C@@H](C)C(=O)N[C@@H](CCCNC(=N)N)C(=O)N[C@H](C(=O)N[C@@H](CC(C)C)C(N)=O)[C@@H](C)CC)[C@@H](C)CC)C(C)C)[C@@H](C)O)[C@@H](C)CC)[C@@H](C)CC)[C@@H](C)CC)C(C)C)[C@@H](C)CC (Ac-IEEIVKKIHHIERAIEAQQKLLQLTVWGIKQLQARIL-NH2) |  | > 20000 | > 20000 |  |  |  | 298 | 353 | 472 | 176 | 18.5 | > 20000 | 
4 | enfuvirtide |  |  |  |  |  |  | 11.5 | 7.86 | 24 | 1.58 | 17.8 |  | > 10000
